Experimental data: ChEMBL document CHEMBL6177921, “Enhancing the antimycobacterial efficacy of pyridine-4-carbohydrazide: linkage to additional antimicrobial agents via oxocarboxylic acids” (RSC Med Chem, 2025)
Values after ≈ are worked out from the molar mass of the structure shown.

What was measured:
[1] = system: Candida albicans; test: Antifungal activity against Candida albicans ATCC 24443 measured after 24 to 48 hrs by microdilution broth method; assay type: functional; conditions: time 24-48 hrs
In short: (§1)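 Yeast broth microdilution per EUCAST, slightly modified. Medium was RPMI-1640 with 2% glucose, MOPS-buffered to pH 7.0. Compounds were tested at 0.98–500 μM with final DMSO ≤1.0% (v/v). Inoculum came from 18–24 h cultures, final ~1–5 × 10^5 CFU mL−1. Plates were incubated statically, dark and humidified, at 35 ± 2 °C. MIC was read visually at 24 and 48 h (no visible growth).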

[2] = system: Mycobacterium tuberculosis; test: Antimycobacterial activity against Mycobacterium tuberculosis H37Rv CNCTC 331/88 assessed as bacterial growth inhibition incubated for 21 days by two fold serial dilution method; assay type: functional; conditions: H37Rv CNCTC 331/88, 504 h, time 21 day
[3] = system: Pichia kudriavzevii; test: Antifungal activity against Candida krusei ATCC 6258 measured after 24 to 48 hrs by microdilution broth method; assay type: functional; conditions: time 24-48 hrs; in short: as §1
[4] = system: Mycobacterium avium; test: Antimycobacterial activity against INH/RIF/rifabutin/OFX/EMB resistant Mycobacterium avium CNCTC 330/88 assessed as bacterial growth inhibition incubated for 21 days by two-fold serial dilution method; assay type: functional; conditions: CNCTC 330/88, 504 h, time 21 day
In short: (§2)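 M. avium CNCTC 330/88 (stock suspension dilution 10−5) grown in Šula's semisynthetic liquid medium; two-fold serial dilutions 1000 to 1 μM from DMSO stocks (final DMSO 1.0% v/v); final load 1.5 × 10^5 CFU mL−1; MIC read visually as lowest concentration giving complete growth inhibition after 14 and 21 days.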

[5] = system: Mycobacterium kansasii; test: Antimycobacterial activity against INH/RIF/rifabutin/OFX/EMB Mycobacterium kansasii CNCTC 6509/96 clinical isolate assessed as bacterial growth inhibition incubated for 7 days by two-fold serial dilution method; assay type: functional; conditions: CNCTC 6509/96, 168 h, time 7 day
In short: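 Šula's liquid semisynthetic medium; M. kansasii clinical isolate 6509/96 used at stock dilution 10−4, final ~1.5 × 10^5 CFU mL−1. Two-fold dilutions ran 1000–1 μM with final DMSO 1.0% (v/v). MIC was read visually as complete growth inhibition after 7, 14 and 21 days.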

[6] = system: Candida parapsilosis; test: Antifungal activity against Candida parapsilosis CCM 8260 measured after 24 to 48 hrs by microdilution broth method; assay type: functional; conditions: Lodderomyces parapsilosis, time 24-48 hrs; in short: as §1
[7] = system: Candida tropicalis; test: Antifungal activity against Candida tropicalis CCM 8264 measured after 24 to 48 hrs by microdilution broth method; assay type: functional; conditions: time 24-48 hrs; in short: as §1
[8] = system: Mycobacterium avium; test: Antimycobacterial activity against INH/RIF/rifabutin/OFX/EMB resistant Mycobacterium avium CNCTC 330/88 assessed as bacterial growth inhibition incubated for 14 days by two-fold serial dilution method; assay type: functional; conditions: CNCTC 330/88, 336 h, time 14 day; in short: as §2
[9] = system: Candida albicans; test: Antifungal activity against Candida albicans CCM 8320 measured after 24 to 48 hrs by microdilution broth method; assay type: functional; conditions: time 24-48 hrs; in short: as §1
[10] = system: Candida tropicalis; test: Antifungal activity against Candida tropicalis ATCC 750 measured after 24 to 48 hrs by microdilution broth method; assay type: functional; conditions: time 24-48 hrs; in short: as §1
[11] = system: Aspergillus flavus; test: Antifungal activity against Aspergillus flavus CCM 8363 measured after 24 to 48 hrs by microdilution broth method; assay type: functional; conditions: time 24-48 hrs
In short: (§3)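 Filamentous fungi tested by broth microdilution per EUCAST with minor changes. Compounds were tested at 0.98–500 μM with final DMSO ≤1.0% (v/v). Plates were incubated statically, dark and humidified, at 35 ± 2 °C for 24 and 48 h. MIC was the lowest concentration showing no visible growth.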

[12] = system: Aspergillus fumigatus; test: Antifungal activity against Aspergillus fumigatus ATCC 204305 measured after 24 to 48 hrs by microdilution broth method; assay type: functional; conditions: time 24-48 hrs; in short: as §3
[13] = Hemolytic activity in human Red blood cells assessed as effect of lipid bilayer membrane incubated for 1 hr by absorbance based spectrophotometric analysis; assay type: toxicity, cell-based; conditions: erythrocyte
In short: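 Human erythrocyte suspension mixed 1:1 with compound in Hartmann's solution at final 125 μM, final DMSO 1.0% (v/v), 37 °C for 1 h. After centrifugation, released haemoglobin in the supernatant was read at 405 nm. Negative control was hRBCs with 1.0% DMSO; positive control was hRBCs sonicated for 1 min.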

[14] = system: Mycobacterium kansasii; test: Antimycobacterial activity against multi-drug resistant Mycobacterium kansasii CNCTC 6509/96 clinical isolate assessed as bacterial growth inhibition incubated for 14 days by two-fold serial dilution method; assay type: functional; conditions: CNCTC 6509/96, 336 h, time 14 day
In short: (§4)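 M. kansasii clinical isolate 6509/96 (stock dilution 10−4) in Šula's semisynthetic liquid medium; two-fold serial dilutions 1000 to 1 μM, DMSO final 1.0% v/v; final load 1.5 × 10^5 CFU mL−1; MIC read visually as complete growth inhibition at 7, 14 and 21 days.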

[15] = system: Trichophyton interdigitale; test: Antifungal activity against Trichophyton interdigitale ATCC 9533 measured after 24 to 48 hrs by microdilution broth method; assay type: functional; conditions: time 24-48 hrs
[16] = system: Pichia kudriavzevii; test: Antifungal activity against Candida krusei CCM 8271 measured after 24 to 48 hrs by microdilution broth method; assay type: functional; conditions: time 24-48 hrs; in short: as §1
[17] = system: Mycobacterium tuberculosis; test: Antimycobacterial activity against multidrug sensitive Mycobacterium tuberculosis H37Rv CNCTC 331/88 assessed as bacterial growth inhibition incubated for 14 days by two-fold serial dilution method; assay type: functional; conditions: H37Rv CNCTC 331/88, 336 h, time 14 day
[18] = system: Mycobacterium kansasii; test: Antimycobacterial activity against multi-drug resistant Mycobacterium kansasii clinical isolate CNCTC 6509/96 assessed as bacterial growth inhibition incubated for 21 days by two-fold serial dilution method; assay type: functional; conditions: CNCTC 6509/96, 504 h, time 21 day; in short: as §4
[19] = system: Lichtheimia corymbifera; test: Antifungal activity against Lichtheimia corymbifera CCM 8077 measured after 24 to 48 hrs by microdilution broth method; assay type: functional; conditions: time 24-48 hrs; in short: as §3
[20] = system: Trichophyton interdigitale; test: Antifungal activity against Trichophyton interdigitale CCM 8377 measured after 24 to 48 hrs by microdilution broth method; assay type: functional; conditions: time 24-48 hrs
[21] = system: Candida parapsilosis; test: Antifungal activity against Candida parapsilosis ATCC 22019 measured after 24 to 48 hrs by microdilution broth method; assay type: functional; conditions: Lodderomyces parapsilosis, time 24-48 hrs; in short: as §1
[22] = system: Staphylococcus epidermidis; test: Antibacterial activity against Staphylococcus epidermidis ATCC 12228 assessed as bacterial growth inhibition incubated for 24 to 48 hrs by broth microdilution method; assay type: functional; conditions: time 24-48 hrs
In short: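 Broth microdilution in cation-adjusted Mueller-Hinton broth, adapted from EUCAST. Compounds were tested at 0.98–500 μM with final DMSO ≤1.0% (v/v). Inoculum came from 16–24 h cultures, final ~5 × 10^5 CFU mL−1. Plates were incubated statically, dark and humidified, at 35 ± 2 °C. MIC was read by eye at 24 and 48 h as the lowest concentration with no visible growth.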

[23] = system: Staphylococcus aureus; test: Antibacterial activity against methicillin-resistant Staphylococcus aureus ATCC 43300 assessed as bacterial growth inhibition incubated for 24 to 48 hrs by broth microdilution method; assay type: functional; conditions: time 24-48 hrs
In short: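 Broth microdilution per EUCAST with slight modification in cation-adjusted Mueller-Hinton broth; compounds from DMSO stocks (final DMSO ≤1.0% v/v), 0.98–500 μM; final inoculum about 5 × 10^5 CFU mL−1 from 16–24 h cultures; static incubation in dark, humidified air at 35 ± 2 °C; MIC read by eye at 24 and 48 h as lowest concentration without visible growth.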

| Structure (SMILES) | MIC [2] [µM] | MIC [4] [µM] | MIC [5] [µM] | MIC [8] [µM] | Activity [13] | MIC [14] [µM] | MIC [17] [µM] | MIC [18] [µM] | MIC [22] [µM] | also measured |
| --- | --- | --- | --- | --- | --- | --- | --- | --- | --- | --- |
| C/C(=N\NC(=O)c1ccncc1)C(=O)Nc1ccc(Oc2ccccc2)cc1 | 0.25 (≈ 0.0936 µg/mL) | 500 (≈ 187 µg/mL) | ≤ 1 | 500 (≈ 187 µg/mL) | Non-toxic | ≤ 1 | 0.25 (≈ 0.0936 µg/mL) | 2 (≈ 0.749 µg/mL) |  | MIC [1]: > 500 µM; MIC [3]: > 500 µM; MIC [6]: > 500 µM; MIC [7]: > 500 µM; MIC [9]: > 500 µM; MIC [10]: > 500 µM; MIC [11]: > 500 µM; MIC [12]: > 500 µM; MIC [15]: > 500 µM; MIC [16]: > 500 µM; MIC [19]: > 500 µM; MIC [20]: > 500 µM; MIC [21]: > 500 µM |
| C/C(=N\NC(=O)c1ccncc1)C(=O)NNC(=O)c1ccncc1 | 0.5 (≈ 0.163 µg/mL) | 500 (≈ 163 µg/mL) | 8 (≈ 2.61 µg/mL) | 500 (≈ 163 µg/mL) |  | 16 (≈ 5.22 µg/mL) | 0.25 (≈ 0.0816 µg/mL) | 16 (≈ 5.22 µg/mL) | 250 (≈ 81.6 µg/mL) | MIC [23]: 500 µM (≈ 163 µg/mL) |
| C/C(=N\NC(=O)c1ccncc1)C(=O)Nc1ccc(Sc2ccc([N+](=O)[O-])cc2)cc1 | 0.25 (≈ 0.109 µg/mL) | 500 (≈ 218 µg/mL) | 1 (≈ 0.435 µg/mL) | 500 (≈ 218 µg/mL) | Non-toxic | 1 (≈ 0.435 µg/mL) | 0.25 (≈ 0.109 µg/mL) | 2 (≈ 0.871 µg/mL) |  |  |
| C/C(=N\NC(=O)c1ccncc1)C(=O)NNC(N)=S | 2 (≈ 0.561 µg/mL) | 1000 (≈ 280 µg/mL) | 16 (≈ 4.49 µg/mL) | 1000 (≈ 280 µg/mL) |  | 32 (≈ 8.97 µg/mL) | 1 (≈ 0.28 µg/mL) | 32 (≈ 8.97 µg/mL) | 125 (≈ 35 µg/mL) |  |
| COC(=O)c1ccc(NC(=O)/C(C)=N/NC(=O)c2ccncc2)cc1O | 0.5 (≈ 0.178 µg/mL) | ≥ 1000 | 8 (≈ 2.85 µg/mL) | ≥ 1000 |  | 16 (≈ 5.7 µg/mL) | 0.5 (≈ 0.178 µg/mL) | 16 (≈ 5.7 µg/mL) | 125 (≈ 44.5 µg/mL) |  |
| COc1nc2ccc(Br)cc2cc1[C@@H](c1ccccc1)[C@@](O)(CCN(C)C)c1cccc2ccccc12 [BEDAQUILINE] |  |  |  |  | Toxic |  |  |  |  |  |
